Experiments:
[1] = target: GABA-A receptor; anion channel; test: Inhibitory concentration against specific binding of [3H]diazepam to Benzodiazepine receptor in rat brain; type: tissue-based
Rattus norvegicus = species on record: Rattus norvegicus; test: Percent change in conflict responding in Long-Evans rats; type: functional
How it was run: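 Long-Evans rats on a modified Geller–Seifter conflict schedule. Dosed by oral gavage at 25 mg/kg as a 0.5% methylcellulose suspension, with chlordiazepoxide at 20 mg/kg. Read-out is percent change in conflict responding, mean ±.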

[2] = target: T1, GABA-A receptor; anion channel (Rattus norvegicus) (UniProt O09028+P15431+P18506+P18508+P19969+P20236+P23574+P23576+P28471+P28473+P30191+P62813+P63079+P63138+Q91ZM7+Q9ES14); test: Inhibition of [3H]-diazepam binding to rat brain GABA-A benzodiazepine receptor at 100 uM
[3] = target: T1, GABA-A receptor; anion channel (Rattus norvegicus); test: Inhibition of [3H]diazepam binding to rat brain GABA-A Benzodiazepine receptor at 100 uM

IC50 [1] | Compound | Change (Rattus norvegicus) | also measured
2200 nM | CC(c1cccc(O)c1)n1cnc2c(O)ncnc21 (racemic) |  | 
520 nM | CC(c1cccc(N)c1)n1c(Br)nc2c(N(C)C)ncnc21 (racemic) | 5% | 
 | CN(C)c1ncnc2c1ncn2Cc1cccc(O)c1 | 2% | 
 | CC(=O)Oc1cccc(C(C)n2cnc3c(O)ncnc32)c1 (racemic) |  | inhibition [2]: 68%
1700 nM | CSc1ncnc2c1ncn2C(C)c1cccc(OC(C)=O)c1 (racemic) |  | 
 | CC(c1cccc(O)c1)n1cnc2c(S)ncnc21 (racemic) |  | inhibition [3]: 64%
 | CSc1ncnc2c1ncn2Cc1ccccc1 | 13% | 
1200 nM | CSc1ncnc2c1ncn2C(C)c1cccc(O)c1 (racemic) |  | 
 | CC(=O)Oc1cccc(Cn2cnc3c(N(C)C)ncnc32)c1 | 2% | 
380 nM | CC(=O)Oc1cccc(C(C)n2cnc3c(N(C)C)ncnc32)c1 (racemic) |  | 
160 nM | CC(c1cccc(N)c1)n1cnc2c(N(C)C)ncnc21 (racemic) | -22% | 
 | C[C@@H](c1ccccc1)n1cnc2c(N(C)C)ncnc21 | 5% | 
100000 nM | C[C@H](c1ccccc1)n1cnc2c(N(C)C)ncnc21 |  | 
480 nM | CC(c1cccc(O)c1)n1cnc2c(N(C)C)ncnc21 (racemic) | -7% | 

— ChEMBL document CHEMBL1125133, “Benzodiazepine receptor binding activity of 9-(1-phenylethyl)purines” (J Med Chem, 1990)
